Results taken from PMC10895701 (Nature structural & molecular biology, 2023).

Experiments:
[1] = tested on: OCT1CS; test: 3H-MPP+ uptake in X. laevis oocytes expressing OCT1CS; type: cell-based; conditions: 30 min uptake
Procedure, shortened: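 Xenopus laevis oocytes injected with 30 ng cRNA, expressed 2–4 days at 17°C. Uptake of 3H-MPP+ (specific radioactivity 0.06 Ci/mmol) over a concentration series, 30 min uptake. Background corrected with water-injected oocytes; radioactivity counted. Kt fitted, reported ± s.e.m.; n=3 biologically independent replicates.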

[2] = tested on: WT hOCT1; conditions: cited from earlier work
[3] = tested on: OCT1CS; test: 14C-metformin uptake in oocytes expressing OCT1CS; type: cell-based

## C[n+]1ccc(-c2ccccc2)cc1 [MPP^+, 1-methyl-4-phenylpyridinium]
[1]
  Michaelis constant for transport (Kt) for MPP+ transport: ~ 50 μM

## CN(C)C(=N)N=C(N)N [metformin]
[2]
  Kt for metformin, previous reports: 1 to 5 mM
[3]
  Kt for metformin: ~ 3 mM
